# High-throughput results (PubChem)
# Compounds with a hit are over-represented: about 2.6% of the library has one in this group of screens.
# MC4R barr agon: agonists of human melanocortin 4 receptor (MC4R) beta-arrestin; P32245; U2OS MC4R beta-arrestin complementation, luminescence; percent of melanotan II response, DMSO zero; activation, % at 8.9 µM; actives 0.98% (n = 360,000); AID 540308;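 active means activation above a per-plate cutoff, the mean activation of sample wells on that plate plus 3 SD, cut at about 8% in these data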
# iPSC survival up: enhancers of human iPSC single-cell survival; hiPSC single-cell survival, ATPlite luminescence; 100% = ROCK inhibitor wells, 0% = DMSO; survival enhancement, % at 20 µM; actives 0.044% (n = 360,000); AID 602274; in the data active means survival enhancement above about 18%;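 further: cells exposed to compounds for 16 hours before the ATP read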
# Granule exo inh: blocks lytic granule exocytosis; TALL-104 LAMP-1 surface exposure, flow cytometry; cells stimulated with thapsigargin and PMA; inhibition, % at 10 µM; actives 0.66% (n = 360,000); AID 651702;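 active means inhibition above about 55%, limit read from the data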
# ABCB6 inh 2: inhibitors of human ABC transporter ABCB6 | Q9NP58 | K562-ABCB6 porphyrin accumulation, flow cytometry, 1 h; active compounds read low | fluorescence ratio to DMSO, % at 10 µM | actives 0.19% (n = 360,000) | AID 602162;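 active means fluorescence ratio to DMSO below 75%, the collection mean minus 3 SD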;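 further: signal is porphyrin accumulated inside mitochondria; 100% equals median channel fluorescence of DMSO control wells; lower ratio means ABCB6 inhibition with less porphyrin fluorescence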
# Target sequence (Q9NP58 whole entry, looked up): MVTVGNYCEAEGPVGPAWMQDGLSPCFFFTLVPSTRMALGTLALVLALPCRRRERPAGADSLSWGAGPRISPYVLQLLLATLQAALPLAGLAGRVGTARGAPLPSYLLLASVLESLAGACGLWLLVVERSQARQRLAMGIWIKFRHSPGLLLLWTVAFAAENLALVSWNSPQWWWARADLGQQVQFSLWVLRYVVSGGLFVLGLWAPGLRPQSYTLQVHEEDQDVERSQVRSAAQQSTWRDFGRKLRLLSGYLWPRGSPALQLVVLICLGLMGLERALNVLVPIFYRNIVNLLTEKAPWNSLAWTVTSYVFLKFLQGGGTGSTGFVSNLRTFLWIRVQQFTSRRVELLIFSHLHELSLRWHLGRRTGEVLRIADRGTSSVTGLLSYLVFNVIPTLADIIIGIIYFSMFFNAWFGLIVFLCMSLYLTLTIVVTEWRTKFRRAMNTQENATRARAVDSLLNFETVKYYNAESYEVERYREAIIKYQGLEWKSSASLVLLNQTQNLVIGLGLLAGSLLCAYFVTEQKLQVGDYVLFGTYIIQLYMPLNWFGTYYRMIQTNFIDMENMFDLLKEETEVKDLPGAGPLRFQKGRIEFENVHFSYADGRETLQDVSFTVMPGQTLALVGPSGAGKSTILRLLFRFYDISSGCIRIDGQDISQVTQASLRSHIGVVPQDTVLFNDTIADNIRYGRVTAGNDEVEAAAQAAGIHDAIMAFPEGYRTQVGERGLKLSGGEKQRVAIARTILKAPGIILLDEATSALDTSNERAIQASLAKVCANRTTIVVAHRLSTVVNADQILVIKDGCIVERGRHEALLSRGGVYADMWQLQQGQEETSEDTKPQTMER
# TbMetRS inhib: Trypanosoma brucei MetRS inhibition | inhibition, % at 11.9 µM | actives 0.4% (n = 360,000) | purified T. brucei MetRS, ATP depletion, Kinase-Glo luminescence;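 active means inhibition above a per-plate cutoff of the control wells' mean inhibition plus 3 SD, cut at about 5.5% in these data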;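 further: 0% = DMSO wells median and 100% = median of wells with control inhibitor compound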
#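 Assay system: T. brucei methionyl-tRNA synthetase, purified | Medium: HEPES buffer with MgCl2, KCl, DTT, spermine, BSA, pyrophosphatase | Compound: 11.9 µM single point | Incubation: 15 min enzyme-compound preincubation, 2 h reaction, 10 min detection, 25 °C | Measured by: Kinase-Glo luciferase luminescence reporting remaining unconsumed ATP | Measure: % inhibition normalized to control-well medians | Replication: Singlicate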
# MC4R antag cAMP: antagonists of human melanocortin 4 receptor (MC4R); inhibition, % at 6.5 µM; MC4R-expressing cells, MTII-stimulated cAMP, LANCE TR-FRET; AID 540295; actives 0.48% (n = 360,000); P32245;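 active means inhibition above its plate's cutoff, the mean of tested wells on that plate plus 3 SD, cut at about 29% in these data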;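 further: 0% = Melanotan II alone and 100% = Melanotan II plus saturating MCL0020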
#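 System – human MC4R-expressing U2OS cells · Also added – Melanotan II · Dosing – one concentration, 6.5 µM nominal · Timing – 30-min compound, 1-h challenge, 1-h detection, room temperature · Measured by – Eu-cAMP/anti-cAMP TR-FRET, emission 671 nm · Replicates – singlicate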
# MC4R barr ag: human MC4R beta-arrestin agonism confirmation | shares compounds with MC4R barr agon | U2OS MC4R beta-arrestin recruitment, luminescence; scaled DMSO 0%, Melanotan II 100% | activation, % at 8.9 µM | actives 31% (n = 2,400);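 active means mean activation across replicates above the hit cutoff set in the earlier primary screen, cut at about 8% in these data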
# MOR DOR agonist: OPRM1-OPRD1 heterodimer agonism counter-screen | shares compounds with MC4R barr agon | U2OS PathHunter beta-arrestin, beta-gal luminescence; percent of deltorphin B response, DMSO zero | activation, % at 9.2 µM | actives 5.8% (n = 2,400) | AID 602194;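 active means mean activation across replicates exceeds the hit threshold derived in the earlier primary screen, cut at about 18% in these data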;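 further: 100% = deltorphin B at 0.9 µM final and 0% = DMSO alone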
# The depositor's hits bear a star; ? = inconclusive; / = not tested or not shown.
SMILES,MC4R barr agon,iPSC survival up,Granule exo inh,ABCB6 inh 2,TbMetRS inhib,MC4R antag cAMP,MC4R barr ag,MOR DOR agonist
CCOC(=O)c1c(C)[nH]c(C)c1S(=O)(=O)NC(C)Cc1ccco1 (centres undefined),-3,0,-2,89,0,6,/,/
COC(=O)c1sc(NC(=O)/C=C/c2ccc(C)o2)nc1C,12*,-2,8,91,1,-1,4,1
Cc1cc(S(=O)(=O)N2CCOCC2)ccc1OCC(=O)NCc1ccco1,-2,0,-7,94,0,2,/,/
C=CCn1c(=O)c(C(=O)Nc2ccccc2S(N)(=O)=O)c(O)c2ccccc21,-2,1,3,97,-1,-5,/,/
CCC(=O)Nc1cccc(NC(=O)c2ccc(C)cc2Cl)c1,-2,-1,-2,101,0,-1,/,/
COc1ccccc1CNC(=O)COC(=O)Cc1ccc(Cl)cc1,0,5,-13,95,0,12,/,/
Cc1ccc(C)c(OCCC(=O)OCC(=O)NCCNC(=O)COC(=O)CCOc2cc(C)ccc2C)c1,11*,0,0,100,0,-4,1,5
O=C(NCc1n[nH]c(=S)n1Cc1ccccc1)c1ccccc1,-2,-1,0,98,-1,10,/,/
O=c1c2ccccc2nnn1CCO,0,2,0,97,1,9,/,/
O=C(COC(=O)/C=C/c1cccc(Cl)c1)NC(=O)NCc1ccccc1,11*,2,-3,93,-1,1,3,5
O=C(CCCCCn1c(=S)[nH]c2ccc(N3CCOCC3)cc2c1=O)NCc1ccccc1,12*,4,-2,99,0,23,7,3
C=C(C)CNC(=S)NNC(=O)CCn1c2ccc(Cl)cc2c2cc(Cl)ccc21,11*,-3,3,93,-1,-1,6,3
O=c1c2cc(N3CCOCC3)ccc2[nH]c(=S)n1CCc1ccccc1,-1,0,-4,102,-1,9,/,/
COc1ccc(-c2ccc(-c3noc(-c4ccccc4OC)n3)c(OC)n2)cc1,10*,4,-3,99,0,5,2,1
Cc1ccc(NC(=O)C2C(c3ccccc3)C=CC(c3ccccc3)C2C(=O)O)cc1 (centres undefined),0,2,1,93,-1,1,/,/
Cn1c(=O)c2c(ncn2CC(=O)OCC(=O)c2ccc(F)c(F)c2)n(C)c1=O,1,0,-2,89,0,2,/,/
O=C1c2ccccc2C(=O)N1Nc1ccccc1,0,2,1,102,0,5,/,/
Cc1ccccc1NC(=O)c1ccc(N/N=C/c2ccccc2O)c([N+](=O)[O-])c1,-1,-1,0,89,-1,1,/,/
CCCN1C(=O)/C(=C/c2ccccc2OCc2ccc(C(=O)O)cc2)NC1=S,-1,0,4,94,0,3,/,/
C=CCn1c(SCC(=O)NCCCC)nc2scc(-c3ccco3)c2c1=O,-3,1,3,83,0,3,/,/
O=C(C1CCCCC1)N1C[C@@H](n2cc(-c3ccc(F)cc3)nn2)[C@H](O)C[C@@H]1c1ccc(Cl)cc1,12*,-2,4,99,-1,9,-2,10
CCCOc1ccc(C(=O)Nc2nc(C)c(Cc3ccc4c(c3)OCO4)s2)cc1,47*,-1,17,100,-2,3,13*,4
O=C(/C=C/c1cccc(F)c1)OCC(=O)N1CCc2ccccc21,28*,0,0,95,0,8,0,3
c1ccc(-c2sc3ccccc3c2-c2ccc(OCCN3CCCCC3)cc2)cc1,1,0,0,100,0,7,/,/
COc1ccc(NC(=O)c2ccccc2NC(=O)c2ccccc2)cc1,9.6*,0,-1,100,-1,3,2,5
SMILES,MC4R barr agon,iPSC survival up,Granule exo inh,ABCB6 inh 2,TbMetRS inhib,MC4R antag cAMP,MC4R barr ag,MOR DOR agonist
CCCCCCOc1ccc(/C(C)=N/NC2=NCCN2)cc1[N+](=O)[O-],14*,-7,18,107,0,4,12*,10
O=C(Nc1ccc2nn(-c3ccccc3)nc2c1)c1ccc(Br)o1,13*,-2,1,96,0,8,17*,3
COc1ccccc1N1CCN(c2nc3ccccn3c(=O)c2C=O)CC1,0,-1,4,106,-2,0,/,/
CC(C)(C)c1ccc(C(=O)NC(=O)COC(=O)c2ccco2)cc1,13*,0,-6,99,0,-7,1,7
Cc1cc(Cl)c(S(=O)(=O)N2CCN(c3cccc(C)c3C)CC2)cc1OCC(N)=O,14*,5,-1,101,0,13,4,6
CCOc1ccccc1C(=O)NCC(=O)NCCSc1ccc(Br)cc1,15*,0,6,95,0,-2,2,5
COc1cccc(OCC(=O)NN=C2c3ccccc3-c3ccccc32)c1,65*,6,-2,44*,-1,-4,8,6
C(=N\Nc1nc2ccccc2[nH]1)/c1ccccc1,1,0,-4,94,3,2,/,/
Cc1cc2c(c(=O)n1CCN(C)C)C(c1ccc(Cl)cc1)C(C#N)=C(N)O2 (centres undefined),-2,-2,4,97,0,2,/,/
CCCOc1ccc(C(=O)CCC(=O)NNC(=O)c2cccs2)cc1,0,-4,?,108,0,8,/,/
N#C/C(=C\c1cn(Cc2cccc(F)c2)c2ccccc12)C(=O)NCc1ccco1,31*,1,10,96,-2,-1,6,2
O=C(c1cccc(-c2ccc(O)cc2)c1)N1CCN(c2ccc(F)cc2)CC1,13*,-2,2,102,-1,9,4,6
N#C/C(=C\c1ccc(Sc2ccccc2)o1)c1nc2ccccc2[nH]1,12*,-2,2,100,0,-3,6,8
Oc1ccc(Nc2ncnc3scc(-c4ccccc4)c23)cc1,12*,6,6,87,-1,4,8,6
